pIC50: −log10 of the molar value. The source made the active and inactive calls. The calls are words filed in the database; no cut-off is given here.
Tests used:
Format in all cases: functional, organism-based
Pseudomonas aeruginosa [1] = test: Inhibition of pyocyanin production in Pseudomonas aeruginosa
In short: (§1)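 Overnight nutrient broth cultures were pelleted, resuspended, grown to mid-log phase (OD600 0.3–0.5), and diluted to OD600 0.05. Cultures were exposed to compound in water at 50.00, 25.00, 10.00, 5.00, 2.50, 1.00, 0.10, 0.001 or zero final concentration, shaken 18 h at 37 C. Viable cells were counted, and the pellet OD600 was used to normalise pigment per bacterial OD unit.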

Pseudomonas aeruginosa [2] = test: Inhibition of pyoverdin production in Pseudomonas aeruginosa; in short: as §1
Pseudomonas aeruginosa [3] = test: Inhibition of pyocyanin production in Pseudomonas aeruginosa ATCC 9027; in short: as §1
Pseudomonas aeruginosa [4] = test: Inhibition of pyoverdin production in Pseudomonas aeruginosa ATCC 9027; in short: as §1

Row | Molecule | Activity (Pseudomonas aeruginosa [1]) | Activity (Pseudomonas aeruginosa [2]) | pIC50 (Pseudomonas aeruginosa [1]) | pIC50 (Pseudomonas aeruginosa [3]) | pIC50 (Pseudomonas aeruginosa [2]) | pIC50 (Pseudomonas aeruginosa [4])
1 | CCOP(=O)(OCC)O/N=C(/C)c1cccc(C)c1 | inactive | inactive | – | – | – | –
2 | PHENYL MERCURIC NITRATE | – | – | 5.52 | 5.49 | 5.50 | 5.40
3 | THIMEROSAL | – | – | 6.15 | 5.50 | 6.22 | 5.50
4 | triethylplumbyl 4-methylbenzenesulfonate | – | – | 6.55 | 6.80 | 6.45 | 6.10
